Results on three compounds are retold here after ChEMBL document CHEMBL1649247, “Fluoroquinolone resistance in Mycobacterium tuberculosis and mutations in gyrA and gyrB” (2009).

For assay [1], the system named is Mycobacterium tuberculosis. Put plainly: Antimycobacterial activity against Mycobacterium tuberculosis 08-0764 assessed as microbial susceptibility by agar proportion method. It is filed as functional, organism-based. The method, boiled down:
(§1)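 Clinical isolates freshly subcultured on Löwenstein-Jensen medium, held at 37°C no longer than 4 weeks. Fluoroquinolone stocks 1 mg/ml in 0.1 N NaOH, filter sterilized, kept at −20°C under 2 months. Standard proportion method on 7H11 agar; breakpoints 2 mg/liter ofloxacin, 0.5 mg/liter moxifloxacin and gatifloxacin; scored susceptible or resistant.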

The test system of assay [2] is Mycobacterium tuberculosis. As to the kind of experiment: Antimycobacterial activity against Mycobacterium tuberculosis 08-0789 assessed as microbial susceptibility by agar proportion method. It is filed as functional, organism-based. The gist of the method:
as §1

Assay [3] relates to Mycobacterium tuberculosis. As to the kind of experiment: Antimycobacterial activity against Mycobacterium tuberculosis 08-0781 by resazurin microtiter assay. In kind it is functional. The method, boiled down:
(§2)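 Isolates taken from fresh Löwenstein-Jensen subcultures grown at 37°C for at most 4 weeks. Drug stocks 1 mg/ml in 0.1 N NaOH, filter sterilized, stored at −20°C less than 2 months. MIC read by resazurin microtiter assay following a previously described protocol.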

Assay [4] has as its system Mycobacterium tuberculosis. Put plainly: Antimycobacterial activity against Mycobacterium tuberculosis 08-0782 by resazurin microtiter assay. In kind it is functional. The gist of the method:
as §2
On the technique in general: Resazurin is reduced to fluorescent resorufin, in cell work by metabolically active cells.

For assay [5], the system named is Mycobacterium tuberculosis. As to the kind of experiment: Antimycobacterial activity against Mycobacterium tuberculosis 08-0789 by resazurin microtiter assay. It is filed as functional. The gist of the method:
as §2

For assay [6], the system named is Mycobacterium tuberculosis. As to the kind of experiment: Antimycobacterial activity against Mycobacterium tuberculosis 08-0762 by resazurin microtiter assay. In kind it is functional. The gist of the method: as §2
Assay [7] concerns Mycobacterium tuberculosis. As to the kind of experiment: Antimycobacterial activity against Mycobacterium tuberculosis 08-0764 by resazurin microtiter assay. In kind it is functional. The gist of the method: as §2
Assay [8] has as its system Mycobacterium tuberculosis. As to the kind of experiment: Antimycobacterial activity against Mycobacterium tuberculosis 08-0774 by resazurin microtiter assay. It is filed as functional. The method, boiled down: as §2
Assay [9] has as its system Mycobacterium tuberculosis. As to the kind of experiment: Antimycobacterial activity against Mycobacterium tuberculosis 08-0774 assessed as microbial susceptibility by agar proportion method. In kind it is functional, organism-based. The method, boiled down:
as §1

Assay [10] relates to Mycobacterium tuberculosis. As to the kind of experiment: Antimycobacterial activity against Mycobacterium tuberculosis 08-0762 assessed as microbial susceptibility by agar proportion method. In kind it is functional, organism-based. The gist of the method: as §1
Assay [11] deals with Mycobacterium tuberculosis. Put plainly: Antimycobacterial activity against Mycobacterium tuberculosis 08-0782 assessed as microbial susceptibility by agar proportion method. It is filed as functional, organism-based. The method, boiled down:
as §1

Assay [12] deals with Mycobacterium tuberculosis. As to the kind of experiment: Antimycobacterial activity against Mycobacterium tuberculosis 08-0781 assessed as microbial susceptibility by agar proportion method. In kind it is functional, organism-based. The gist of the method:
as §1

≈ marks a conversion by molar mass, not a printed value. Calls of active or inactive are those of the source.

In the case of `COc1c(N2CCNC(C)C2)c(F)cc2c(=O)c(C(=O)O)cn(C3CC3)c12` (stereo unspecified) [GATIFLOXACIN], the result in [1], in [2], in assay [9], in assay [10], in [11] and in assay [12] was Active. The minimal inhibitory concentration (MIC) in assay [3] is at most 0.062 mg/L; in assay [4], 0.125 mg/L (≈ 0.333 µM); in assay [5], at most 0.062 mg/L; in assay [6] it was at most 0.062 mg/L; in assay [7], at most 0.062 mg/L; in assay [8], at most 0.062 mg/L.
`COc1c(N2C[C@@H]3CCCN[C@@H]3C2)c(F)cc2c(=O)c(C(=O)O)cn(C3CC3)c12` [MOXIFLOXACIN]: the result in [1], in assay [2], in [9], in assay [10], in assay [11] and in assay [12] was Active. Further, the minimum inhibitory concentration (MIC) in assay [3], in assay [4], in assay [5], in assay [6], in [7] and in assay [8] was at most 0.125 mg/L each time.
Take `CC1COc2c(N3CCN(C)CC3)c(F)cc3c(=O)c(C(=O)O)cn1c23` (stereo unspecified) [OFLOXACIN]: the result in [1], in assay [2], in assay [9], in assay [10], in [11] and in [12] was Active. Moreover, the MIC in assay [3] was at most 0.25 mg/L; in assay [4] it was 0.5 mg/L (≈ 1.38 µM); in assay [5] it was 0.5 mg/L (≈ 1.38 µM); in assay [6], 0.5 mg/L (≈ 1.38 µM); in assay [7], 0.5 mg/L (≈ 1.38 µM); in [8], at most 0.25 mg/L.

By MIC is commonly meant the smallest concentration in the dilution series that meets the test's criterion for growth inhibition. The low end stands for greater potency, the high end for weaker potency.
